Assay results taken from ChEMBL document CHEMBL4354843, “Structure-Based Design of a Potent and Selective Covalent Inhibitor for SRC Kinase That Targets a P-Loop Cysteine” (J Med Chem, 2020).

Legend:
[1] = biological target: Serine/threonine-protein kinase Sgk3 (Homo sapiens) (UniProt Q96BR1); assay: Binding affinity to wild-type human partial length SGK3 (M119 to L496 residues) expressed in mammalian expression system assessed as residual binding level at 1 uM by Kinomescan method relative to control
In short: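 Active site-directed competition binding panel (KinomeScan, 468 kinases). Test compound at 1 μM. Read-out is kinase binding remaining versus DMSO control, expressed as percent of control. Scores above 35% are treated as weak binding.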

[2] = biological target: Maternal embryonic leucine zipper kinase (Homo sapiens) (UniProt Q14680); assay: Binding affinity to wild-type human full length MELK (M1 to V651 residues) expressed in bacterial expression system assessed as residual binding level at 1 uM by Kinomescan method relative to control
In short: (§1)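 Active-site-directed competition binding panel (KinomeScan) covering 468 kinases. Test agent was screened at 1 μM. The read-out is the remaining kinase signal expressed relative to a DMSO control. Scores above 35%, taken as weak binding, were not reported.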

[3] = biological target: Serine/threonine-protein kinase NLK (Homo sapiens) (UniProt Q9UBE8); assay: Binding affinity to wild-type human full length NLK (M13 to E527 residues) expressed in bacterial expression system assessed as residual binding level at 1 uM by Kinomescan method relative to control
In short: (§2)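 KinomeScan, an active site-directed competition binding panel of 468 kinases. The test compound was at 1 μM. The readout is remaining kinase binding as a percentage of the DMSO control. Scores above 35% were treated as weak binding and not listed.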

[4] = biological target: Serine/threonine-protein kinase TNNI3K (Homo sapiens) (UniProt Q59H18); assay: Binding affinity to wild-type human full length TNNI3K (M1 to S835 residues) expressed in bacterial expression system assessed as residual binding level at 1 uM by Kinomescan method relative to control; in short: as §2
[5] = biological target: Casein kinase I isoform epsilon (Homo sapiens) (UniProt P49674); assay: Binding affinity to wild-type human full length CSNK1E (M1 to K416 residues) expressed in bacterial expression system assessed as residual binding level at 1 uM by Kinomescan method relative to control
In short: (§3)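 Active-site-directed KinomeScan competition binding panel covering 468 kinases, compound tested at 1 μM. Each readout is the kinase signal remaining with compound, expressed as a percentage of the DMSO control. […]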

[6] = biological target: Atypical kinase COQ8B, mitochondrial (Homo sapiens) (UniProt Q96D53); assay: Binding affinity to wild-type human full length ADCK4 (M1 to S544 residues) expressed in bacterial expression system assessed as residual binding level at 1 uM by Kinomescan method relative to control; in short: as §3
[7] = biological target: Serine/threonine-protein kinase NIM1 (Homo sapiens) (UniProt Q8IY84); assay: Binding affinity to wild-type human partial length NIM1 (Q44 to N355 residues) expressed in mammalian expression system assessed as residual binding level at 1 uM by Kinomescan method relative to control
[8] = biological target: Cyclin-dependent kinase 7 (Homo sapiens) (UniProt P50613); assay: Binding affinity to wild-type human full length CDK7 (M1 to L344 residues) expressed in mammalian expression system assessed as residual binding level at 1 uM by Kinomescan method relative to control; in short: as §3
[9] = biological target: cGMP-dependent protein kinase 1 (Homo sapiens) (UniProt Q13976); assay: Binding affinity to wild-type human partial length PRKG1 (L339 to F686 residues) expressed in bacterial expression system assessed as residual binding level at 1 uM by Kinomescan method relative to control
[10] = biological target: Insulin receptor (Homo sapiens) (UniProt P06213); assay: Binding affinity to wild-type human partial length INSR (P997 to E1318 residues) expressed in mammalian expression system assessed as residual binding level at 1 uM by Kinomescan method relative to control
[11] = biological target: Mitogen-activated protein kinase 6 (Homo sapiens) (UniProt Q16659); assay: Binding affinity to wild-type human partial length ERK3 (M1 to P413 residues) expressed in bacterial expression system assessed as residual binding level at 1 uM by Kinomescan method relative to control
[12] = biological target: Mitogen-activated protein kinase 9 (Homo sapiens) (UniProt P45984); assay: Binding affinity to wild-type human full length JNK2 (M1 to Q382 residues) expressed in mammalian expression system assessed as residual binding level at 1 uM by Kinomescan method relative to control; in short: as §2
[13] = biological target: CDK4/Cyclin D3 (Homo sapiens) (UniProt P11802+P30281); assay: Binding affinity to wild-type human full length CDK4/cyclinD3 (M1 to E303 residues) expressed in mammalian expression system assessed as residual binding level at 1 uM by Kinomescan method relative to control; in short: as §3
[14] = biological target: Receptor-interacting serine/threonine-protein kinase 2 (Homo sapiens) (UniProt O43353); assay: Binding affinity to wild-type human partial length RIPK2 (M1 to K310 residues) expressed in bacterial expression system assessed as residual binding level at 1 uM by Kinomescan method relative to control
[15] = biological target: Serine/threonine-protein kinase Sgk1 (Homo sapiens) (UniProt O00141); assay: Binding affinity to wild-type human partial length SGK (I60 to L431 residues) expressed in mammalian expression system assessed as residual binding level at 1 uM by Kinomescan method relative to control
[16] = biological target: Mitogen-activated protein kinase 12 (Homo sapiens) (UniProt P53778); assay: Binding affinity to wild-type human full length p38-gamma (M1 to L367 residues) expressed in mammalian expression system assessed as residual binding level at 1 uM by Kinomescan method relative to control; in short: as §2
[17] = biological target: Cyclin-dependent kinase 17 (Homo sapiens) (UniProt Q00537); assay: Binding affinity to wild-type human full length PCTK2 (M1 to F523 residues) expressed in bacterial expression system assessed as residual binding level at 1 uM by Kinomescan method relative to control; in short: as §1
[18] = biological target: Protein kinase C epsilon type (Homo sapiens) (UniProt Q02156); assay: Binding affinity to wild-type human partial length PRKCE (A378 to P737 residues) expressed in mammalian expression system assessed as residual binding level at 1 uM by Kinomescan method relative to control
[19] = biological target: Ribosomal protein S6 kinase alpha-3 (Homo sapiens) (UniProt P51812); assay: Binding affinity to wild-type human partial length N- terminal RSK2 kinase domain 1 (M1 to D394 residues) expressed in mammalian expression system assessed as residual binding level at 1 uM by Kinomescan method relative to control
[20] = biological target: Ephrin type-B receptor 1 (Homo sapiens) (UniProt P54762); assay: Binding affinity to wild-type human partial length EPHB1 (P589 to T911 residues) expressed in bacterial expression system assessed as residual binding level at 1 uM by Kinomescan method relative to control
[21] = tested on: Phosphatidylinositol 4,5-bisphosphate 3-kinase catalytic subunit alpha isoform (Homo sapiens), P42336 [H1047Y]; assay: Binding affinity to human partial length PIK3CA H1047Y mutant (R108 to N1068 residues) expressed in mammalian expression system assessed as residual binding level at 1 uM by Kinomescan method relative to control
In short: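 KinomeScan active site-directed competition binding panel (468 kinases), compound tested at 1 μM. Result expressed as remaining kinase signal versus DMSO control (percent of control).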

Chain of Serine/threonine-protein kinase TNNI3K (Homo sapiens) (Q59H18 whole entry, the tested form may be a part, canonical isoform): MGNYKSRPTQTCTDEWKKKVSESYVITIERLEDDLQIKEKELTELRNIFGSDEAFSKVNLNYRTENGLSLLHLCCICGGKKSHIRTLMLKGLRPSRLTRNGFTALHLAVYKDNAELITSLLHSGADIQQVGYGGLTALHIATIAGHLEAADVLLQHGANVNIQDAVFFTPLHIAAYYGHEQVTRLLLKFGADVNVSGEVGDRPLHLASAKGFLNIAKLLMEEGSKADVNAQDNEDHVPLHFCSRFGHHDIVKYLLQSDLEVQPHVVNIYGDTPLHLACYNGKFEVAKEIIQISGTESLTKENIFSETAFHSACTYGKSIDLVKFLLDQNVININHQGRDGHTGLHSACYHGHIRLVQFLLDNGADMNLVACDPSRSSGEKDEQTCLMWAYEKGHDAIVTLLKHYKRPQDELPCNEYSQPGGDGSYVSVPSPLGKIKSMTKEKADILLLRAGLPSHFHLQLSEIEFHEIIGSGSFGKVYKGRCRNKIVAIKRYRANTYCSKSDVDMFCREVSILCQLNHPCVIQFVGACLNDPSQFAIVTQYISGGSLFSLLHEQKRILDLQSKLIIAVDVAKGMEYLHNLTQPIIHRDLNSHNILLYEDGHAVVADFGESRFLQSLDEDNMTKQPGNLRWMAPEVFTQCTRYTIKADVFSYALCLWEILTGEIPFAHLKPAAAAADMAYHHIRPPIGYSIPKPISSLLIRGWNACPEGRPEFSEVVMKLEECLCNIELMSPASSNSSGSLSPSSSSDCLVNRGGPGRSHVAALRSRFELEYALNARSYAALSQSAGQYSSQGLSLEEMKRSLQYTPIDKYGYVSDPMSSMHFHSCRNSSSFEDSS
Chain of Ribosomal protein S6 kinase alpha-3 (Homo sapiens) (P51812 whole entry, the tested form may be a part): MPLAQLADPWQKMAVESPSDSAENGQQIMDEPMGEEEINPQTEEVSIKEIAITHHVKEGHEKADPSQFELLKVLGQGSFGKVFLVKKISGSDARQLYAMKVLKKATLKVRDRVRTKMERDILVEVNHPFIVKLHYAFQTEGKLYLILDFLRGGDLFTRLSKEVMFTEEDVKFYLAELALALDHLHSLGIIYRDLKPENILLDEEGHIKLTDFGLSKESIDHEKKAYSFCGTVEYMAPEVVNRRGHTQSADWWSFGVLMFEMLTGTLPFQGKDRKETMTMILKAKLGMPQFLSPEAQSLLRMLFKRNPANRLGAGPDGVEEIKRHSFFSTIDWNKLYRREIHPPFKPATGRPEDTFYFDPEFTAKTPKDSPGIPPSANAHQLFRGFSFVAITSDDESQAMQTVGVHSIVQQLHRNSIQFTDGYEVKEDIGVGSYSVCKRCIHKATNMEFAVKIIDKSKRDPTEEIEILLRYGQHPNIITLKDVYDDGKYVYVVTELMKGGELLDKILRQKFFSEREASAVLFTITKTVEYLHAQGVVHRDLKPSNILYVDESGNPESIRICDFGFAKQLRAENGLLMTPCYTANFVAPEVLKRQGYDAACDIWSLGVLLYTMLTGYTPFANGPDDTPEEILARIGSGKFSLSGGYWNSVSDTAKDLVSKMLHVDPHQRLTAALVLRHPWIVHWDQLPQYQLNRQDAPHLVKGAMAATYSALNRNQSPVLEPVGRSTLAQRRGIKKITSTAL
Chain of Maternal embryonic leucine zipper kinase (Homo sapiens) (Q14680 whole entry, looked up, the tested form may be a part): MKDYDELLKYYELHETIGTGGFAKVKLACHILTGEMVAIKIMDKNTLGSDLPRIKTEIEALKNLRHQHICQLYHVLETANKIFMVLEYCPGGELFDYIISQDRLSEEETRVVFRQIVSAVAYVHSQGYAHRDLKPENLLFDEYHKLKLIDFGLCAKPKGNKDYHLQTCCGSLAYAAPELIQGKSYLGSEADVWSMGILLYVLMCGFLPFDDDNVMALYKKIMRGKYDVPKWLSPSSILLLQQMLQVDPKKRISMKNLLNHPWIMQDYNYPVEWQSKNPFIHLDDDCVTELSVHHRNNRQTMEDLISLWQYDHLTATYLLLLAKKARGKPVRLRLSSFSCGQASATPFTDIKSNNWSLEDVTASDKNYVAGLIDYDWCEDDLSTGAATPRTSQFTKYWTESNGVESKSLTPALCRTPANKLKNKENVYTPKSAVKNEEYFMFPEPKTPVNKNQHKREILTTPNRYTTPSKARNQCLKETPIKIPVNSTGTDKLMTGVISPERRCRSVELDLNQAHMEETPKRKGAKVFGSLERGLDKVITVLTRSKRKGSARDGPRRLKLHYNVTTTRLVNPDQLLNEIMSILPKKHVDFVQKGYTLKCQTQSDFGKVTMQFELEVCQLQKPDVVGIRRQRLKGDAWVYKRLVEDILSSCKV
Chain of Protein kinase C epsilon type (Homo sapiens) (Q02156 whole entry, the tested form may be a part): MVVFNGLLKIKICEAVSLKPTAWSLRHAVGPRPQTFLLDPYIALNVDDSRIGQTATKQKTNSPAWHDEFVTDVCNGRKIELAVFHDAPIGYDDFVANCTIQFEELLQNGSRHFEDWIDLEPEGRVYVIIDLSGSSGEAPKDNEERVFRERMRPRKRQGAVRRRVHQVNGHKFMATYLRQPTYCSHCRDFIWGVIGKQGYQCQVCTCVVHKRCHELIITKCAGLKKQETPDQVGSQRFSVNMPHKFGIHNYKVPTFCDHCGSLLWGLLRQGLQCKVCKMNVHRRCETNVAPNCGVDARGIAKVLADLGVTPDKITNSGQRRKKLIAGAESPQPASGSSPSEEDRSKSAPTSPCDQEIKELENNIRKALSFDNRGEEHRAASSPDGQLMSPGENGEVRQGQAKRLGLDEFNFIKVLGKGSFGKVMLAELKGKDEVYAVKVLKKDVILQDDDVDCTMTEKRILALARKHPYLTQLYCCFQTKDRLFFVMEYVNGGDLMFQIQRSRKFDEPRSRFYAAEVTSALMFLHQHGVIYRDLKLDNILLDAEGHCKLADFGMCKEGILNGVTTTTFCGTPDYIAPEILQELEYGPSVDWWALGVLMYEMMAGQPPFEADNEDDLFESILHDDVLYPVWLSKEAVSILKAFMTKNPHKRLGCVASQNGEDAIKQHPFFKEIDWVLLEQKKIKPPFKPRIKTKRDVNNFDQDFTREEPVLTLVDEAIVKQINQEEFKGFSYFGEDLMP
Chain of Atypical kinase COQ8B, mitochondrial (Homo sapiens) (Q96D53 whole entry, the tested form may be a part): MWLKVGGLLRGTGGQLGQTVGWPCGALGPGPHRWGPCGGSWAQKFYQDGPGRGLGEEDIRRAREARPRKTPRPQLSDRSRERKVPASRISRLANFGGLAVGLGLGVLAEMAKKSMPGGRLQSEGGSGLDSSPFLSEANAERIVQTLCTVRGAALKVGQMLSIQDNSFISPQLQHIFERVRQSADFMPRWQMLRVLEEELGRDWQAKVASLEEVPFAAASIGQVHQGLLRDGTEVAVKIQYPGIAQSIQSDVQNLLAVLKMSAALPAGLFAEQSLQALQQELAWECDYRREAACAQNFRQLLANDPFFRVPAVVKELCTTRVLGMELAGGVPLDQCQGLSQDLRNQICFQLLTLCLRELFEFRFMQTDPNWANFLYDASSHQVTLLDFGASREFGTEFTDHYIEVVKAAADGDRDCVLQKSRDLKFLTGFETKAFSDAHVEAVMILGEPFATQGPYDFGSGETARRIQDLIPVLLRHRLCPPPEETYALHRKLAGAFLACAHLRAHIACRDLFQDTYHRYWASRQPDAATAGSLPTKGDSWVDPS
Chain of Insulin receptor (Homo sapiens) (P06213 28-758 limits assumed): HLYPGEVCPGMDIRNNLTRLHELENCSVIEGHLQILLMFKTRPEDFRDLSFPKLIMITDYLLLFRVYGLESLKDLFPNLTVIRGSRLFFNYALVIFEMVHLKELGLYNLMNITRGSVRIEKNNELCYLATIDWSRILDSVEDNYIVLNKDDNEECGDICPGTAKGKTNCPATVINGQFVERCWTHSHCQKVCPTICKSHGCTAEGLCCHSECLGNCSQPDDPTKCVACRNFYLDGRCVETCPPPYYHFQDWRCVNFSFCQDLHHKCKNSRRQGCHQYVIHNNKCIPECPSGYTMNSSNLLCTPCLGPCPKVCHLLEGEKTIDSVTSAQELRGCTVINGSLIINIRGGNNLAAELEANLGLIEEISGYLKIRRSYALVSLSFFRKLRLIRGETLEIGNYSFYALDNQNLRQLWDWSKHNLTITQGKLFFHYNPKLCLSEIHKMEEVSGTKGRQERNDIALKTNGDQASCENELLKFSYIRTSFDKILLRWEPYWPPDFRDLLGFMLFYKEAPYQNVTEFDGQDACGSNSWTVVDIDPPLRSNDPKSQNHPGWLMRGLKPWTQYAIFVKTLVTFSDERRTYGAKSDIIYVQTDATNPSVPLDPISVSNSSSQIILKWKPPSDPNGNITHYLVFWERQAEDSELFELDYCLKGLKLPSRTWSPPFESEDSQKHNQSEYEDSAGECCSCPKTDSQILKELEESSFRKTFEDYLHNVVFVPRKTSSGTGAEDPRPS
Chain of Insulin receptor (Homo sapiens) (P06213 763-1382 limits assumed): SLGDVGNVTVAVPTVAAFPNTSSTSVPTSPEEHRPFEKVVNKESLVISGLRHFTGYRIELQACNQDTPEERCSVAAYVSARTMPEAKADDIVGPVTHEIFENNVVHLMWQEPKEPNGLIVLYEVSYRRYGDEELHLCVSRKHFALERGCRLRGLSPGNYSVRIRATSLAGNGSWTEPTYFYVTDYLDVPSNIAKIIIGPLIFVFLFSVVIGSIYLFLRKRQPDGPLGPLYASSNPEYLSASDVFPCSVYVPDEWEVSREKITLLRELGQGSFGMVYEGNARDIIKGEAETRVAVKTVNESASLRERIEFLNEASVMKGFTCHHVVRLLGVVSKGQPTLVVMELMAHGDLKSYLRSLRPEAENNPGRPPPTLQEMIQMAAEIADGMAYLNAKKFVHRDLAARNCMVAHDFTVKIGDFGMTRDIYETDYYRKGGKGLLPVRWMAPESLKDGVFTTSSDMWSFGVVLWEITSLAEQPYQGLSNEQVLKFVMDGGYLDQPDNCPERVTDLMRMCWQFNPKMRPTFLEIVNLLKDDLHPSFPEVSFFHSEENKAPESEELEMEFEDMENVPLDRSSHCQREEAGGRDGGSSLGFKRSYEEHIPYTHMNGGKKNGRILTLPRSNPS

## C=CC(=O)Nc1ccccc1Nc1nc(Nc2ccc(N3CCN(C)CC3)cc2)ncc1C(=O)Nc1c(C)cccc1Cl
[1]
  Activity: 86%
[2]
  Activity: 100%
[3]
  Activity: 76%
[4]
  Activity: 83%
[5]
  Activity: 100%
[6]
  Activity: 100%
[7]
  Activity: 100%
[8]
  Activity: 100%
[9]
  Activity: 100%
[10]
  Activity: 100%
[11]
  Activity: 100%
[12]
  Activity: 94%
[13]
  Activity: 100%
[14]
  Activity: 100%
[15]
  Activity: 95%
[16]
  Activity: 97%
[17]
  Activity: 100%
[18]
  Activity: 100%
[19]
  Activity: 75%
[20]
  Activity: 66%
[21]
  Activity: 100%
